The record followed here is ChEMBL document CHEMBL1155387, “Substituted fused bicyclic pyrrolizinones as potent, orally bioavailable hNK1 antagonists” (Bioorg Med Chem Lett, 2010).

Data set [1] deals with Gerbillinae. Put plainly: Inhibition of GR-73632-induced foot tapping in gerbils at 1 mg/kg, iv after 0.1 hrs. The class given is functional.
Data set [2] concerns the target T1, Substance-P receptor (Homo sapiens, UniProt P25103). Put plainly: Displacement of [125I]substance P from human NK1 receptor expressed in CHO cells in the presence of 50 percent human serum. The class given is cell-based. Background: In a radioligand displacement assay an active substance lowers the binding of a labelled ligand.
For data set [3], the system named is Gerbillinae. Put plainly: Inhibition of GR-73632-induced foot tapping in gerbils at 3 mg/kg, iv after 24 hrs. The class given is functional. The following applies: Gerbillinae, iv, 24 h. The method, boiled down: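 Gerbils dosed iv at 3 mg/kg; foot tapping induced by NK1 agonist GR73632 evaluated 24 h post-dose; percent inhibition of the tapping response.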

The target in data set [4] is T1, Substance-P receptor. Put plainly: Antagonist activity at human NK1 receptor expressed in CHO cells assessed as inhibition of substance P-induced inositol phosphate generation at 100 nM. The class given is functional, cell-based.
Data set [5] concerns the target T1, Substance-P receptor. Put plainly: Displacement of [125I]substance P from human NK1 receptor expressed in CHO cells. The class given is cell-based. Summed up: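 Competition binding: [125I]-labelled substance P displaced from cloned human NK1 receptor expressed in CHO cells; IC50 reported as mean of n = 3.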
For data set [6], the system named is Gerbillinae. Put plainly: Inhibition of GR-73632-induced foot tapping in gerbils at 1 mg/kg, iv after 1 hr. The class given is functional. The method, boiled down:
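Gerbils given 1 mg/kg iv; GR73632-induced foot tapping challenged 1 h after dosing; inhibition of tapping scored.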

In the next data set the target is Cytochrome P450 2C9 (Homo sapiens, UniProt P11712). Put plainly: Inhibition of CYP2C9. The class given is ADME.
Data set [7] can be described thus: Plasma clearance in rat. The class given is ADME, organism-based.
A short description of data set [8]: Stability in dog microsomes assessed as compound remaining after 60 mins. The class given is ADME, Canis lupus familiaris, Microsome. The following applies: read-out: Stability.
The nature of data set [9]: Half life in rat. The following applies: in vivo. The class given is ADME, organism-based.
Data set [10] deals with Gerbillinae. Put plainly: Inhibition of GR-73632-induced foot taping in iv dosed gerbils after 1 hr. The class given is functional. The conditions noted are these: read-out: ID50 (the source's name).
The nature of data set [11]: Ratio of drug level in brain to plasma in rat at 1 mg/kg, iv after 4 hrs. The class given is ADME, organism-based. Also on record: dose 1 mg/kg, route intravenous. The conditions noted are these: brain and plasma.
Data set [12] deals with Gerbillinae. Put plainly: Inhibition of GR-73632-induced foot taping in iv dosed gerbils after 24 hrs. The conditions noted are these: read-out: ID50 (the source's name). The class given is functional.
Data set [13] can be described thus: Displacement of diltiazem […] from calcium channel. Summed up:
(§1)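 Ion-channel binding assay; IC50 values calculated for sodium channel and for calcium channel (diltiazem site).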

Data set [14] in a line: Volume of distribution in rat. The class given is ADME, organism-based. The conditions noted are these: in vivo.
The nature of data set [15]: Oral bioavailability in rat. The class given is ADME, organism-based. The following applies: in vivo.
Data set [16] is described as follows: Stability in human microsomes assessed as compound remaining after 60 mins. The following applies: read-out: Stability. The class given is ADME, Microsome.
Data set [17] in a line: Inhibition of sodium channel. The method, boiled down:
as §1

A short description of data set [18]: Stability in rat microsomes assessed as compound remaining after 60 mins. The class given is ADME, Microsome. The conditions noted are these: read-out: Stability.
A further data set has as its target Cytochrome P450 3A4 (Homo sapiens, UniProt P08684). Put plainly: Inhibition of CYP3A4. The class given is ADME.
The target of the next data set is Cytochrome P450 2D6 (Homo sapiens, UniProt P10635). Put plainly: Inhibition of CYP2D6. The class given is ADME.
Data set [19] in a line: Stability in rhesus monkey microsomes assessed as compound remaining after 60 mins. The class given is ADME, Macaca mulatta, Microsome. The following applies: read-out: Stability.

Usually inhibition in vivo stands for how much of the control response was suppressed. The IC50 is the concentration that inhibits the measured activity by half. The term clearance denotes the rate of elimination divided by the concentration. By half-life is commonly meant the time needed for the level to fall by half in the phase considered. What is called Kp is the ratio of the level in a tissue or fluid to that in plasma or blood. Broadly, the Vd is the apparent volume that relates the amount in the body to the concentration in plasma or blood. Broadly, the bioavailability is the share of a dose that reaches the circulation, judged against a reference dose that is usually intravenous.

T1 sequence (P25103 whole entry): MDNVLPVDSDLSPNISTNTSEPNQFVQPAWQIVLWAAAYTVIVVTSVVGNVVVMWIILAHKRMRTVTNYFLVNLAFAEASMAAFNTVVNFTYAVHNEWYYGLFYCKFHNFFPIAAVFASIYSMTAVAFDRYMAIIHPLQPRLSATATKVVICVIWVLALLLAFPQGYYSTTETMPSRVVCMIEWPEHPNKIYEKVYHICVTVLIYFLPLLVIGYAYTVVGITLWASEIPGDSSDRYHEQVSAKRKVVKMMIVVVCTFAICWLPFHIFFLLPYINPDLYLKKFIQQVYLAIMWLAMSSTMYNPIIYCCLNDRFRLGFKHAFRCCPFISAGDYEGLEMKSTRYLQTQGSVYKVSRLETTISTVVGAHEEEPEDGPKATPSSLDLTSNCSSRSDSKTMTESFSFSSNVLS
Chain of Cytochrome P450 2D6 (P10635 whole entry): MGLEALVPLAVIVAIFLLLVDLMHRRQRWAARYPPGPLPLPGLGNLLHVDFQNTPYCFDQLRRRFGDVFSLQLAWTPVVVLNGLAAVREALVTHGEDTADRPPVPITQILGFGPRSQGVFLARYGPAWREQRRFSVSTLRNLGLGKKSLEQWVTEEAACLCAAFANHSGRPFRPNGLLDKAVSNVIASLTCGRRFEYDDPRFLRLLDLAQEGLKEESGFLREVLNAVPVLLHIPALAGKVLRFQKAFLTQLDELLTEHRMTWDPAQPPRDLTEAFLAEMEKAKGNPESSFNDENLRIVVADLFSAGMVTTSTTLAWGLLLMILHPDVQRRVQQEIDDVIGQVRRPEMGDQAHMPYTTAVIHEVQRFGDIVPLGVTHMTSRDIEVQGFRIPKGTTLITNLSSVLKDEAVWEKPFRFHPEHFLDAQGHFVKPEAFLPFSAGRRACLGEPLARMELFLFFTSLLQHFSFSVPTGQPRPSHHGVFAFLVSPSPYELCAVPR
Chain of Cytochrome P450 3A4 (P08684 whole entry): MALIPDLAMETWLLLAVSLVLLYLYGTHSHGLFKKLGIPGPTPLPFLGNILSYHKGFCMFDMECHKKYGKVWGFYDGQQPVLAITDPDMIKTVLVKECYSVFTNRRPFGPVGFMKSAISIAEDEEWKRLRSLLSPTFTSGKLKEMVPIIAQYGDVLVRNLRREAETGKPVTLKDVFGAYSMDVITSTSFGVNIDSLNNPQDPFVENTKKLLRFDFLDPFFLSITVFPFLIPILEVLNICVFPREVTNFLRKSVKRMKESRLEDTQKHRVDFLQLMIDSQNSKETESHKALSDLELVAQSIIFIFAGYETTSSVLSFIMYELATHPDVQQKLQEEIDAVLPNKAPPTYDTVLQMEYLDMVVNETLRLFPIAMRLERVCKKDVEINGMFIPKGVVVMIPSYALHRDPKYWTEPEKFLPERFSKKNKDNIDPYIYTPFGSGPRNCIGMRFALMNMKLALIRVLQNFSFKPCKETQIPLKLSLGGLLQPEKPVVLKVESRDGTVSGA
Chain of Cytochrome P450 2C9 (P11712 whole entry): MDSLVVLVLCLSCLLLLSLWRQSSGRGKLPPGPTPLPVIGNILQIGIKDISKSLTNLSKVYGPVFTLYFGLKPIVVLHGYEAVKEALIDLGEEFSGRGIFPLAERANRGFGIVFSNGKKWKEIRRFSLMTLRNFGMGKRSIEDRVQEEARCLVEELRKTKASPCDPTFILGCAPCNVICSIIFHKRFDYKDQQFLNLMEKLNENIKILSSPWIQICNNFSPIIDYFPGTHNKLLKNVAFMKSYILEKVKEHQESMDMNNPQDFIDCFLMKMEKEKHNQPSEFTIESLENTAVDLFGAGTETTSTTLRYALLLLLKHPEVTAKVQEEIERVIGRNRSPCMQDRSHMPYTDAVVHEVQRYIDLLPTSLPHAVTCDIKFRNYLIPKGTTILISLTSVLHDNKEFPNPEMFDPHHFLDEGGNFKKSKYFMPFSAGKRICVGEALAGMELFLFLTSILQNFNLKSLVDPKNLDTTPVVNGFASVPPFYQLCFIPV

Consider `CC(=O)N1C[C@H](O[C@H](C)c2cc(C(F)(F)F)cc(C(F)(F)F)c2)[C@@H](c2ccc(F)cc2)[C@@H]1CO`, for which, in the data set with Gerbillinae [1], the inhibition in vivo at 1 mg/kg was determined as 49%. Moreover, the IC50 turned out to be 43.1 nM on Substance-P receptor [2] and 0.3 nM on Substance-P receptor [5]. The same compound had an inhibition in vivo at 3 mg/kg in the data set on Gerbillinae [3] of 0%. Moreover, the inhibition of substance P-induced inositol phosphate generation on Substance-P receptor [4] worked out at 91%.

For the compound `C[C@@H](O[C@H]1CN2C(=O)CC[C@H]2[C@@H]1c1ccc(F)cc1)c1cc(C(F)(F)F)cc(C(F)(F)F)c1`, the inhibition in vivo at 1 mg/kg in the data set on Gerbillinae [6] and in the data set on Gerbillinae [1] was 100% throughout. Moreover, the IC50 on Substance-P receptor [2] is 2.2 nM. 3 mg/kg produced 100% inhibition in vivo in the data set with Gerbillinae [3]. Moreover, the inhibition of substance P-induced inositol phosphate generation at Substance-P receptor [4] is 67%.

`C[C@@H](O[C@H]1CN2C(=O)CC(N)[C@H]2[C@@H]1c1ccc(F)cc1)c1cc(C(F)(F)F)cc(C(F)(F)F)c1` (stereo in doubt; 15a): the Activity was 45 µM on Cytochrome P450 2C9, more than 100 µM at Cytochrome P450 3A4 and 66 µM at Cytochrome P450 2D6. This compound also showed a clearance in data set [7] of 8.9 mL/min/kg. Moreover, the remaining at 1 h in data set [8] was determined as 89%; in data set [16], 66%; in data set [18], 85%; in data set [19], 91%. The same compound gave a half-life in [9] of 7.7 h. Besides, the figures for the ED50 with Gerbillinae [10] and in the data set with Gerbillinae [12] were 0.88 mg/kg and 0.92 mg/kg, respectively. Also, in data set [11], the Kp at 4 h came out at 1.4. Moreover, the IC50 was determined as 1880 nM in data set [13], 0.6 nM at Substance-P receptor [2], 7720 nM in [17] and 0.09 nM on Substance-P receptor [5]. Also, the distribution volume (Vd) in data set [14] came out at 5.9 L/kg. Besides, in data set [15], the bioavailability worked out at 78%. In the data set on Gerbillinae [3], this compound displayed an inhibition in vivo at 3 mg/kg of 100%.
